Measurements taken from ChEMBL document CHEMBL1121519, “Basic antiinflammatory compounds. N,N',N''-Trisubstituted guanidines” (J Med Chem, 1980).

How the values were obtained:
[1] = Lethal dose in mice determined by Litchfield and Wilcoxon methods after peroral administration.; format: toxicity, organism-based; settings: mouse, in vivo, po
How it was run: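 Median lethal dose found after oral dosing of mice, four mice per dose level, and calculated by the Litchfield–Wilcoxon method.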

[2] = target: Cyclooxygenase (Bos taurus) (UniProt O62664+O62698); assay: Inhibition of prostaglandin synthetase in bovine seminal vesicle microsomes using Beckman liquid scintillation counter at 10 e-5 M; settings: Microsome
[3] = Toxic score (3) was measured as lethal dose in orally administered mice; format: toxicity, organism-based; settings: mouse, in vivo, po
How it was run: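 Score derived from mouse oral LD50 (Litchfield–Wilcoxon, four mice per dose), in mg/kg: >1000 = 3; 500-1000 = 2; <500 = 1.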

[4] = test system: Rattus norvegicus; assay: Percent inhibition of carrageenan paw edema in rat, administered orally at a dose of one tenth of oral lethal dose in mice; format: functional
How it was run: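 1 h later, 0.1 mL of 1% carrageenan was injected into the right hind-paw plantar tissue. Paw swelling was measured by mercury-displacement plethysmometry 3 h after carrageenan, compared with controls.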

[5] = test system: Rattus norvegicus; assay: Total score is the sum of scores obtained in the adjuvant arthritis, acute toxicity, carrageenan edema, and prostaglandin synthetase assay; format: functional
[6] = organism: Rattus norvegicus; assay: Tested for enhancement in the rat paw injected with carrageenan.; format: functional
[7] = organism: Rattus norvegicus; assay: Tested for enhancement in the rat paw not injected with carrageenan.; format: functional
[8] = organism: Rattus norvegicus; assay: Average percent inhibition of the swelling of both injected and non injected paw was measured; format: functional
How it was run: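 Adjuvant arthritis in inbred female Lewis rats, groups of six, acclimatized 2 weeks. Arthritis induced by injecting 0.1 mL M. butyricum in mineral oil (3 mg/mL) into right hind paw plantar tissue. Oral dosing daily from adjuvant day to day 28: 10 (mg/kg)/day if mouse oral LD50 ≥1000 mg/kg, else 5 (mg/kg)/day. Swelling of injected and noninjected paws measured day 28 by mercury-displacement plethysmometry; mean percent inhibition scored 0–3.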

Cc1csc(/N=C(\Nc2cc(C)nc3ccccc23)NC2CCCCC2)n1
LD50 [1]: > 1000 mg/kg
inhibition [2]: 89.3%
LD50 [3]: > 1000 mg/kg
Inhibition [4]: 38%
Total score [5]: 7
Enhancement [6]: 15%
Enhancement [7]: 23%
Inhibition [8]: <10%
